Source: ChEMBL document CHEMBL3877264, “Quinolidene-rhodanine conjugates: Facile synthesis and biological evaluation” (Eur J Med Chem, 2017)
≈ marks a conversion by molar mass, not a printed value.

Legend:
[1] = tested on: Mycobacterium tuberculosis; assay: Growth inhibition of Mycobacterium bovis BCG ATCC 35743 at dormant stage at 10 ug/ml measured after 12 days by nitrate reductase dye based two fold dilution method relative to control; format: functional; conditions: BCG str. ATCC 35743, 288 h, read-out: GI
Summary of the method: (§1)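 M. bovis BCG was grown in Dubos medium and assayed in Mycobacterium pheli minimal medium (pH 6.6), with compounds from DMSO stocks. Incubation lasted 8 days for active and 12 days for dormant cultures. Viability was read by nitrate reductase at 540 nm against cell-free blanks, with vehicle set as 100% growth. Primary screen was at 30, 10 and 3 µg/ml, in triplicate, mean ± SD. MIC was taken from dose-response curves.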

[2] = tested on: Mycobacterium tuberculosis; assay: Growth inhibition of Mycobacterium tuberculosis H37Ra ATCC 25177 at dormant stage at 1.56 ug/ml measured after 12 days by XTT dye based two fold dilution method relative to control; format: functional; conditions: H37Ra ATCC 25177, 288 h, read-out: GI
Summary of the method: (§2)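 MTB H37Ra was grown in Dubos medium, then exposed in Mycobacterium pheli minimal medium (pH 6.6) to compounds dissolved in DMSO. The assay ended on day 8 (active) or day 12 (dormant). Viable cells were measured by XTT reduction menadione assay at 470 nm, blank-corrected, relative to vehicle control. Triplicates were expressed as mean ± SD. MIC came from dose-response curves.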

[3] = tested on: Mycobacterium tuberculosis; assay: Growth inhibition of Mycobacterium bovis BCG ATCC 35743 at dormant stage at 0.78 ug/ml measured after 12 days by nitrate reductase dye based two fold dilution method relative to control; format: functional; conditions: BCG str. ATCC 35743, 288 h, read-out: GI; summary of the method: as §1
[4] = tested on: Aspergillus flavus; assay: Antifungal activity against Aspergillus flavus NCIM 539 by standard agar method; format: functional
Summary of the method: (§3)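 MICs determined by standard agar method; DMSO as solvent control.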

[5] = Cytotoxicity against human A549 cells assessed as growth inhibition at 100 ug/ml measured after 48 hrs by MTT assay relative to control; format: toxicity, cell-based; conditions: read-out: GI
[6] = tested on: Mycobacterium tuberculosis; assay: Growth inhibition of Mycobacterium bovis BCG ATCC 35743 at active stage at 50 ug/ml measured after 8 days by nitrate reductase dye based two fold dilution method relative to control; format: functional; conditions: BCG str. ATCC 35743, 192 h, read-out: GI
[7] = tested on: Pseudomonas fluorescens; assay: Growth inhibition of Pseudomonas fluorescens NCIM 2036 at 10 ug/ml measured after 8 hrs relative to control; format: functional; conditions: NCIM 2036, 8 h, read-out: GI
Summary of the method: (§4)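 Bacteria grown in LB at 37 °C and 180 rpm to OD 1. Compounds added to wells, then 0.1% inoculum of 1 OD culture (620 nm). Growth read as OD at 620 nm after 8 h for gram-negative and after 12 h for gram-positive strains.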

[8] = tested on: Mycobacterium tuberculosis; assay: Growth inhibition of Mycobacterium bovis BCG ATCC 35743 at dormant stage measured after 12 days by nitrate reductase dye based two fold dilution method; format: functional; conditions: BCG str. ATCC 35743, 288 h; summary of the method: as §1
[9] = tested on: Mycobacterium tuberculosis; assay: Growth inhibition of Mycobacterium tuberculosis H37Ra ATCC 25177 at dormant stage at 12.5 ug/ml measured after 12 days by XTT dye based two fold dilution method relative to control; format: functional; conditions: H37Ra ATCC 25177, 288 h, read-out: GI
[10] = tested on: Mycobacterium tuberculosis; assay: Growth inhibition of Mycobacterium bovis BCG ATCC 35743 at active stage at 100 ug/ml measured after 8 days by nitrate reductase dye based two fold dilution method relative to control; format: functional; conditions: BCG str. ATCC 35743, 192 h, read-out: GI
[11] = tested on: Staphylococcus aureus; assay: Growth inhibition of Staphylococcus aureus NCIM 2010 at 3 ug/ml measured after 12 hrs relative to control; format: functional; conditions: NCIM 2010, 12 h, read-out: GI; summary of the method: as §4
[12] = tested on: Mycobacterium tuberculosis; assay: Growth inhibition of Mycobacterium bovis BCG ATCC 35743 at active stage at 3.13 ug/ml measured after 8 days by nitrate reductase dye based two fold dilution method relative to control; format: functional; conditions: BCG str. ATCC 35743, 192 h, read-out: GI; summary of the method: as §1
[13] = tested on: Mycobacterium tuberculosis; assay: Growth inhibition of Mycobacterium tuberculosis H37Ra ATCC 25177 at dormant stage at 6.25 ug/ml measured after 12 days by XTT dye based two fold dilution method relative to control; format: functional; conditions: H37Ra ATCC 25177, 288 h, read-out: GI; summary of the method: as §2
[14] = Selectivity index, ratio of GI50 for human HeLa cells to MIC for Mycobacterium tuberculosis H37Ra ATCC 25177 at dormant stage; format: toxicity, cell-based; conditions: read-out: Selectivity Index
Summary of the method: (§5)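 SI is the cell-line GI50 divided by the dormant-stage mycobacterial MIC. […] THP-1 macrophages were PMA-differentiated for 24 h.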

[15] = Selectivity index, ratio of GI50 for human THP1 cells to MIC for Mycobacterium tuberculosis H37Ra ATCC 25177 at dormant stage; format: toxicity, cell-based, THP-1; conditions: read-out: Selectivity Index; summary of the method: as §5
[16] = tested on: Mycobacterium tuberculosis; assay: Growth inhibition of Mycobacterium tuberculosis H37Ra ATCC 25177 at active stage at 25 ug/ml measured after 8 days by XTT dye based two fold dilution method relative to control; format: functional; conditions: H37Ra ATCC 25177, 192 h, read-out: GI; summary of the method: as §2
[17] = tested on: Mycobacterium tuberculosis; assay: Growth inhibition of Mycobacterium bovis BCG ATCC 35743 at active stage at 0.78 ug/ml measured after 8 days by nitrate reductase dye based two fold dilution method relative to control; format: functional; conditions: BCG str. ATCC 35743, 192 h, read-out: GI; summary of the method: as §1
[18] = Cytotoxicity against […]-differentiated human THP1 cells measured after 48 hrs by MTT assay; format: toxicity, cell-based, THP-1
Summary of the method: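 MTT assay with 48 h compound exposure. THP-1 macrophages made by 24 h PMA treatment. Each concentration tested in triplicate in one experiment. % cytotoxicity = (control−test)/(control−blank)×100, with control = cells + DMSO and blank = medium without cells. IC50 from % survival versus concentration plots.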

[19] = tested on: Mycobacterium tuberculosis; assay: Growth inhibition of Mycobacterium tuberculosis H37Ra ATCC 25177 at dormant stage at 0.78 ug/ml measured after 12 days by XTT dye based two fold dilution method relative to control; format: functional; conditions: H37Ra ATCC 25177, 288 h, read-out: GI; summary of the method: as §2
[20] = tested on: Mycobacterium tuberculosis; assay: Growth inhibition of Mycobacterium bovis BCG ATCC 35743 at active stage at 6.25 ug/ml measured after 8 days by nitrate reductase dye based two fold dilution method relative to control; format: functional; conditions: BCG str. ATCC 35743, 192 h, read-out: GI; summary of the method: as §1
[21] = tested on: Bacillus subtilis; assay: Growth inhibition of Bacillus subtilis NCIM 2079 at 10 ug/ml measured after 12 hrs relative to control; format: functional; conditions: NCIM 2079, 12 h, read-out: GI; summary of the method: as §4
[22] = tested on: Mycobacterium tuberculosis; assay: Growth inhibition of Mycobacterium bovis BCG ATCC 35743 at active stage at 25 ug/ml measured after 8 days by nitrate reductase dye based two fold dilution method relative to control; format: functional; conditions: BCG str. ATCC 35743, 192 h, read-out: GI; summary of the method: as §1
[23] = tested on: Pseudomonas fluorescens; assay: Growth inhibition of Pseudomonas fluorescens NCIM 2036 at 30 ug/ml measured after 8 hrs relative to control; format: functional; conditions: NCIM 2036, 8 h, read-out: GI; summary of the method: as §4
[24] = tested on: Mycobacterium tuberculosis; assay: Growth inhibition of Mycobacterium bovis BCG ATCC 35743 at dormant stage at 3.13 ug/ml measured after 12 days by nitrate reductase dye based two fold dilution method relative to control; format: functional; conditions: BCG str. ATCC 35743, 288 h, read-out: GI; summary of the method: as §1
[25] = tested on: Aspergillus niger; assay: Antifungal activity against Aspergillus niger NCIM 1196 by standard agar method; format: functional; summary of the method: as §3
[26] = Cytotoxicity against human HeLa cells at 100 ug/ml assessed as growth inhibition measured after 48 hrs by MTT assay relative to control; format: toxicity, cell-based; conditions: read-out: GI
[27] = tested on: Staphylococcus aureus; assay: Growth inhibition of Staphylococcus aureus NCIM 2010 at 10 ug/ml measured after 12 hrs relative to control; format: functional; conditions: NCIM 2010, 12 h, read-out: GI; summary of the method: as §4
[28] = tested on: Escherichia coli; assay: Growth inhibition of Escherichia coli NCIM 2688 at 30 ug/ml measured after 8 hrs relative to control; format: functional; conditions: NCIM 2688, 8 h, read-out: GI; summary of the method: as §4

SMILES | inhibition of growth at 10 µg/mL [1] | inhibition of growth at 1.56 µg/mL [2] | inhibition of growth at 0.78 µg/mL [3] | MIC [4] | inhibition at 48 h, 100 ug/ml [5] | inhibition of growth at 10 µg/mL [7] | IC50 [8] | IC90 [8] | inhibition of growth at 12.5 µg/mL [9] | inhibition of growth at 3 µg/mL [11] | inhibition of growth at 6.25 µg/mL [13] | inhibition of growth at 25 µg/mL [16] | GI50 at 48 h [18] | inhibition of growth at 0.78 µg/mL [19] | inhibition of growth at 10 µg/mL [21] | inhibition of growth at 30 µg/mL [23] | MIC [25] | inhibition at 48 h, 100 ug/ml [26] | inhibition of growth at 10 µg/mL [27] | inhibition of growth at 30 µg/mL [28] | also measured
CCOc1ccc2nc(Cl)c(/C=C3\SC(=S)NC3=O)cc2c1 | 93.5% | -9.88% | -57% | 50 µg/mL (≈ 143 µM) | 23.9% | 41% | 1.1 µg/mL (≈ 3.14 µM) | 1.9 µg/mL (≈ 5.42 µM) | 101% | 42.7% | 102% | 106% | > 100 µg/mL | -39.5% | -7.03% | 76% | 25 µg/mL (≈ 71.3 µM) | 30.2% | 46.8% | 28% | inhibition of growth at 50 µg/mL [6]: 98.1%; inhibition of growth at 100 µg/mL [10]: 96.8%; inhibition of growth at 3.13 µg/mL [12]: 99.4%; selectivity ratio [14]: 28.6; selectivity ratio [15]: 28.6; inhibition of growth at 0.78 µg/mL [17]: -51.8%; inhibition of growth at 6.25 µg/mL [20]: 101%; inhibition of growth at 25 µg/mL [22]: 98.6%; inhibition of growth at 3.13 µg/mL [24]: 100%
O=C(O)CN1C(=O)/C(=C/c2cc3cc(F)ccc3nc2Cl)SC1=S | 43.1% | 22.6% | 98.5% | 100 µg/mL (≈ 261 µM) | 33.7% | 1.08% | > 30 µg/mL | > 30 µg/mL | 1.72% | -0.864% | 7.26% | 10.4% | > 100 µg/mL | -24% | -2.7% | 2.4% | 25 µg/mL (≈ 65.3 µM) | 9.01% | -1.12% | -1.67% | inhibition of growth at 3.13 µg/mL [24]: 99.5%
COc1ccc2cc(/C=C3\SC(=S)NC3=O)c(Cl)nc2c1 | 27.9% | -28.4% | -50.5% | 100 µg/mL (≈ 297 µM) | 27.6% | 43.5% |  |  | 69.5% | 9.19% | 23.2% | 109% | > 100 µg/mL | -29.8% | -8.32% | 46.2% | 75 µg/mL (≈ 223 µM) | 30.1% | 44% | 35.5% | inhibition of growth at 50 µg/mL [6]: 99.9%; inhibition of growth at 100 µg/mL [10]: 98.9%; inhibition of growth at 3.13 µg/mL [12]: 91.5%; inhibition of growth at 0.78 µg/mL [17]: -60.1%; inhibition of growth at 6.25 µg/mL [20]: 96.6%; inhibition of growth at 25 µg/mL [22]: 98.4%; inhibition of growth at 3.13 µg/mL [24]: 81.6%
Cc1cccc2cc(/C=C3\SC(=S)N(CC(=O)O)C3=O)c(Cl)nc12 | 31.6% | 15.7% |  | 100 µg/mL (≈ 264 µM) | 15.6% | 21.3% | > 30 µg/mL | > 30 µg/mL | 51% | -24.6% | -2.45% | 93.4% | > 100 µg/mL | -43.4% | -19.6% | 54.8% | 200 µg/mL (≈ 528 µM) | 3.1% | -4.38% | -0.186% | selectivity ratio [14]: 5; selectivity ratio [15]: 5
